From ChEMBL document CHEMBL4350976, “Sequence modification of heptapeptide selected by phage display as homing device for HT-29 colon cancer cells to improve the anti-tumour activity of drug delivery systems” (Eur J Med Chem, 2019)
Where a SMILES comes first, the peptide text is derived from it. The star is where a group is joined. X1 = COc1cccc2c1C(=O)c1c(O)c3c(c(O)c1C2=O)C[C@@](O)(/C(C)=N/OCC(=O)*)C[C@@H]3O[C@H]1C[C@H](N)[C@H](O)[C@H](C)O1

Tests used:
HT-29 = test: Cytostatic activity against human HT-29 cells preincubated for 24 hrs under serum free condition followed by compound washout and further incubation for 48 hrs in presence of serum by MTT assay; type: functional, cell-based
How it was run: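 HT-29 cells were exposed to the compound for 24 h, washed, and kept a further 48 h. Viability was read by MTT. Absorbances were normalized to untreated controls and fitted by nonlinear regression to dose-response curves to give IC50.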

[1] = Retention time of the compound using 0.1% TFA in water and 0.1% TFA in acetonitrile-water (80:20 v/v) as eluents by RP-HPLC analysis; type: physicochemical
How it was run: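 Analytical RP-HPLC. Eluent A was 0.1% TFA in water and eluent B was 0.1% TFA in acetonitrile-water (80:20, v/v). Gradient: 0% B held to 5 min, then to 90% B at 50 min. Flow 1 mL/min, detection at 220 nm. The column was a Phenomenex Aeris Peptide XB-C18 (250×4.6 mm, 3.6 μm) or a Nucleosil C18 (5 μm, 100 Å, 250×4.6 mm), depending on the conjugate series.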

[2] = Drug uptake in human HT-29 cells at 100 uM incubated for 3 hrs by flow cytometry; type: ADME, cell-based; conditions: ht-29, 3 h
How it was run: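 HT-29 cells were exposed to 100 µM conjugate for 3 h. Flow cytometry recorded the percentage of Dau-positive cells and the mean fluorescence intensity, in duplicate.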

| Compound | IC50 (HT-29) | Retention time [1] | Retention_time [1] | Drug uptake [2] |
| --- | --- | --- | --- | --- |
| COc1cccc2c1C(=O)c1c(O)c3c(c(O)c1C2=O)C[C@@](O)(/C(C)=N/OCC(=O)N[C@@H](CC(C)C)C(=O)N[C@@H](CCCNC(=N)N)C(=O)N[C@@H](CCCNC(=N)N)C(=O)N[C@@H](Cc1ccc(O)cc1)C(=O)N[C@H](C(=O)N[C@@H](Cc1cnc[nH]1)C(=O)N[C@@H](CC(C)C)C(=O)N[C@@H](Cc1ccccc1)C(=O)N[C@@H](Cc1ccc(O)cc1)C(=O)N[C@@H](CO)C(=O)N[C@H](C(N)=O)[C@@H](C)O)C(C)C)C[C@@H]3O[C@H]1C[C@H](N)[C@H](O)[C@H](C)O1 (X1-LRRYVHLFYST-NH2) | 17.7 µM | 32.1 to 32.9 min | – | – |
| COc1cccc2c1C(=O)c1c(O)c3c(c(O)c1C2=O)C[C@@](O)(/C(C)=N/OCC(=O)N[C@@H](CC(C)C)C(=O)N[C@@H](CCCNC(=N)N)C(=O)N[C@@H](CCCNC(=N)N)C(=O)N[C@@H](Cc1ccc(O)cc1)C(=O)N[C@H](C(=O)N[C@@H](Cc1cnc[nH]1)C(=O)N[C@@H](C)C(=O)NCC(=O)N[C@@H](Cc1ccc(O)cc1)C(=O)N[C@@H](C)C(=O)N[C@H](C(N)=O)[C@@H](C)O)C(C)C)C[C@@H]3O[C@H]1C[C@H](N)[C@H](O)[C@H](C)O1 (X1-LRRYVHAGYAT-NH2) | > 100 µM | 27.2 to 29.9 min | – | Active |
| COc1cccc2c1C(=O)c1c(O)c3c(c(O)c1C2=O)C[C@@](O)(/C(C)=N/OCC(=O)N[C@@H](CC(C)C)C(=O)N[C@@H](CCCNC(=N)N)C(=O)N[C@@H](CCCNC(=N)N)C(=O)N[C@@H](Cc1ccc(O)cc1)C(=O)N[C@H](C(=O)N[C@@H](Cc1cnc[nH]1)C(=O)N[C@@H](CC(C)C)C(=O)NCC(=O)N[C@@H](Cc1ccc(O)cc1)C(=O)N[C@@H](C)C(=O)N[C@@H](C)C(N)=O)C(C)C)C[C@@H]3O[C@H]1C[C@H](N)[C@H](O)[C@H](C)O1 (X1-LRRYVHLGYAA-NH2) | 70.9 µM | 28 to 30.7 min | – | Active |
| COc1cccc2c1C(=O)c1c(O)c3c(c(O)c1C2=O)C[C@@](O)(/C(C)=N/OCC(=O)N[C@@H](CC(C)C)C(=O)N[C@@H](CCCNC(=N)N)C(=O)N[C@@H](CCCNC(=N)N)C(=O)N[C@@H](Cc1ccc(O)cc1)C(=O)N[C@H](C(=O)N[C@@H](Cc1cnc[nH]1)C(=O)N[C@@H](CC(C)C)C(=O)N[C@@H](Cc1ccccc1)C(=O)N[C@@H](Cc1ccc(O)cc1)C(=O)N1CCC[C@H]1C(=O)N[C@H](C(N)=O)[C@@H](C)O)C(C)C)C[C@@H]3O[C@H]1C[C@H](N)[C@H](O)[C@H](C)O1 (X1-LRRYVHLFYPT-NH2) | 10.9 µM | – | 31.6 min | – |
| COc1cccc2c1C(=O)c1c(O)c3c(c(O)c1C2=O)C[C@@](O)(/C(C)=N/OCC(=O)N[C@@H](CC(C)C)C(=O)N[C@@H](CCCNC(=N)N)C(=O)N[C@@H](CCCNC(=N)N)C(=O)N[C@@H](Cc1ccc(O)cc1)C(=O)N[C@H](C(=O)N[C@@H](Cc1cnc[nH]1)C(=O)N[C@@H](CC(C)C)C(=O)N[C@@H](Cc1ccccc1)C(=O)N[C@@H](Cc1ccc(O)cc1)C(=O)N[C@@H](CCCCN)C(=O)N[C@H](C(N)=O)[C@@H](C)O)C(C)C)C[C@@H]3O[C@H]1C[C@H](N)[C@H](O)[C@H](C)O1 (X1-LRRYVHLFYKT-NH2) | 11.5 µM | 30.5 to 32 min | – | – |
| COc1cccc2c1C(=O)c1c(O)c3c(c(O)c1C2=O)C[C@@](O)(/C(C)=N/OCC(=O)N[C@@H](CC(C)C)C(=O)N[C@@H](CCCNC(=N)N)C(=O)N[C@@H](CCCNC(=N)N)C(=O)N[C@@H](Cc1ccc(O)cc1)C(=O)N[C@H](C(=O)N[C@@H](Cc1cnc[nH]1)C(=O)N[C@@H](CC(C)C)C(=O)NCC(=O)N[C@@H](C)C(=O)N[C@@H](C)C(=O)N[C@H](C(N)=O)[C@@H](C)O)C(C)C)C[C@@H]3O[C@H]1C[C@H](N)[C@H](O)[C@H](C)O1 (X1-LRRYVHLGAAT-NH2) | > 100 µM | 27.4 to 30.1 min | – | Active |
| COc1cccc2c1C(=O)c1c(O)c3c(c(O)c1C2=O)C[C@@](O)(/C(C)=N/OCC(=O)N[C@H](C(=O)N[C@@H](Cc1cnc[nH]1)C(=O)N[C@@H](CC(C)C)C(=O)NCC(=O)N[C@@H](Cc1ccc(O)cc1)C(=O)N[C@@H](C)C(=O)N[C@H](C(N)=O)[C@@H](C)O)C(C)C)C[C@@H]3O[C@H]1C[C@H](N)[C@H](O)[C@H](C)O1 (X1-VHLGYAT-NH2) | – | – | 26.1 min | – |

Continued, values first:

| IC50 (HT-29) | Retention time [1] | Retention_time [1] | Drug uptake [2] | Compound |
| --- | --- | --- | --- | --- |
| 29.5 µM | 29.3 to 31.2 min | – | – | COc1cccc2c1C(=O)c1c(O)c3c(c(O)c1C2=O)C[C@@](O)(/C(C)=N/OCC(=O)N[C@@H](CC(C)C)C(=O)N[C@@H](CCCNC(=N)N)C(=O)N[C@@H](CCCNC(=N)N)C(=O)N[C@@H](Cc1ccc(O)cc1)C(=O)N[C@H](C(=O)N[C@@H](Cc1cnc[nH]1)C(=O)N[C@@H](CC(C)C)C(=O)N[C@@H](CCC(=O)O)C(=O)N[C@@H](Cc1ccc(O)cc1)C(=O)N[C@@H](C)C(=O)N[C@H](C(N)=O)[C@@H](C)O)C(C)C)C[C@@H]3O[C@H]1C[C@H](N)[C@H](O)[C@H](C)O1 (X1-LRRYVHLEYAT-NH2) |
| 21.7 µM | – | 29 min | – | COc1cccc2c1C(=O)c1c(O)c3c(c(O)c1C2=O)C[C@@](O)(/C(C)=N/OCC(=O)N[C@@H](CC(C)C)C(=O)N[C@@H](CCCNC(=N)N)C(=O)N[C@@H](CCCNC(=N)N)C(=O)N[C@@H](Cc1ccc(O)cc1)C(=O)N[C@H](C(=O)N[C@@H](Cc1cnc[nH]1)C(=O)N[C@@H](CC(C)C)C(=O)N[C@H](C(=O)N[C@@H](Cc1ccc(O)cc1)C(=O)N[C@@H](C)C(=O)N[C@H](C(N)=O)[C@@H](C)O)[C@@H](C)O)C(C)C)C[C@@H]3O[C@H]1C[C@H](N)[C@H](O)[C@H](C)O1 (X1-LRRYVHLTYAT-NH2) |
| 7.5 µM | 31.1 to 33.1 min | – | – | COc1cccc2c1C(=O)c1c(O)c3c(c(O)c1C2=O)C[C@@](O)(/C(C)=N/OCC(=O)N[C@@H](CC(C)C)C(=O)N[C@@H](CCCNC(=N)N)C(=O)N[C@@H](CCCNC(=N)N)C(=O)N[C@@H](Cc1ccc(O)cc1)C(=O)N[C@H](C(=O)N[C@@H](Cc1cnc[nH]1)C(=O)N[C@@H](CC(C)C)C(=O)N[C@@H](CC(C)C)C(=O)N[C@@H](Cc1ccc(O)cc1)C(=O)N[C@@H](C)C(=O)N[C@H](C(N)=O)[C@@H](C)O)C(C)C)C[C@@H]3O[C@H]1C[C@H](N)[C@H](O)[C@H](C)O1 (X1-LRRYVHLLYAT-NH2) |
| 15.4 µM | – | 31.8 min | – | COc1cccc2c1C(=O)c1c(O)c3c(c(O)c1C2=O)C[C@@](O)(/C(C)=N/OCC(=O)N[C@@H](CC(C)C)C(=O)N[C@@H](CCCNC(=N)N)C(=O)N[C@@H](CCCNC(=N)N)C(=O)N[C@@H](Cc1ccc(O)cc1)C(=O)N[C@H](C(=O)N[C@@H](Cc1cnc[nH]1)C(=O)N[C@@H](CC(C)C)C(=O)N[C@@H](Cc1ccccc1)C(=O)N[C@@H](Cc1ccc(O)cc1)C(=O)N[C@@H](CC(N)=O)C(=O)N[C@H](C(N)=O)[C@@H](C)O)C(C)C)C[C@@H]3O[C@H]1C[C@H](N)[C@H](O)[C@H](C)O1 (X1-LRRYVHLFYNT-NH2) |
| 50.3 µM | 28.2 to 30.1 min | – | – | COc1cccc2c1C(=O)c1c(O)c3c(c(O)c1C2=O)C[C@@](O)(/C(C)=N/OCC(=O)N[C@@H](CC(C)C)C(=O)N[C@@H](CCCNC(=N)N)C(=O)N[C@@H](CCCNC(=N)N)C(=O)N[C@@H](Cc1ccc(O)cc1)C(=O)N[C@H](C(=O)N[C@@H](Cc1cnc[nH]1)C(=O)N[C@@H](CC(C)C)C(=O)N[C@@H](CCCCN)C(=O)N[C@@H](Cc1ccc(O)cc1)C(=O)N[C@@H](C)C(=O)N[C@H](C(N)=O)[C@@H](C)O)C(C)C)C[C@@H]3O[C@H]1C[C@H](N)[C@H](O)[C@H](C)O1 (X1-LRRYVHLKYAT-NH2) |
| 38.4 µM | 30.8 to 31.7 min | – | – | COc1cccc2c1C(=O)c1c(O)c3c(c(O)c1C2=O)C[C@@](O)(/C(C)=N/OCC(=O)N[C@@H](CC(C)C)C(=O)N[C@@H](CCCNC(=N)N)C(=O)N[C@@H](CCCNC(=N)N)C(=O)N[C@@H](Cc1ccc(O)cc1)C(=O)N[C@H](C(=O)N[C@@H](Cc1cnc[nH]1)C(=O)N[C@@H](CC(C)C)C(=O)N[C@@H](Cc1ccc(O)cc1)C(=O)N[C@@H](Cc1ccc(O)cc1)C(=O)N[C@@H](C)C(=O)N[C@H](C(N)=O)[C@@H](C)O)C(C)C)C[C@@H]3O[C@H]1C[C@H](N)[C@H](O)[C@H](C)O1 (X1-LRRYVHLYYAT-NH2) |
| 54.3 µM | 31.9 to 33.1 min | – | – | COc1cccc2c1C(=O)c1c(O)c3c(c(O)c1C2=O)C[C@@](O)(/C(C)=N/OCC(=O)N[C@@H](CC(C)C)C(=O)N[C@@H](CCCNC(=N)N)C(=O)N[C@@H](CCCNC(=N)N)C(=O)N[C@@H](Cc1ccc(O)cc1)C(=O)N[C@H](C(=O)N[C@@H](Cc1cnc[nH]1)C(=O)N[C@@H](CC(C)C)C(=O)N[C@@H](Cc1ccccc1)C(=O)N[C@@H](Cc1ccc(O)cc1)C(=O)N[C@@H](CCC(=O)O)C(=O)N[C@H](C(N)=O)[C@@H](C)O)C(C)C)C[C@@H]3O[C@H]1C[C@H](N)[C@H](O)[C@H](C)O1 (X1-LRRYVHLFYET-NH2) |
| 28 µM | 29 to 30.8 min | – | – | COc1cccc2c1C(=O)c1c(O)c3c(c(O)c1C2=O)C[C@@](O)(/C(C)=N/OCC(=O)N[C@@H](CC(C)C)C(=O)N[C@@H](CCCNC(=N)N)C(=O)N[C@@H](CCCNC(=N)N)C(=O)N[C@@H](Cc1ccc(O)cc1)C(=O)N[C@H](C(=O)N[C@@H](Cc1cnc[nH]1)C(=O)N[C@@H](CC(C)C)C(=O)N[C@@H](CC(N)=O)C(=O)N[C@@H](Cc1ccc(O)cc1)C(=O)N[C@@H](C)C(=O)N[C@H](C(N)=O)[C@@H](C)O)C(C)C)C[C@@H]3O[C@H]1C[C@H](N)[C@H](O)[C@H](C)O1 (X1-LRRYVHLNYAT-NH2) |
